This note sets out measurements from ChEMBL document CHEMBL2203171, “The use of small molecule probes to study spatially separated stimulus-induced signaling pathways” (Bioorg Med Chem Lett, 2012).

Calls of active or inactive are those of the source. No cut-off for these calls is given here.

In assay [1] the target is T1, Toll-like receptor 9 (Mus musculus) (UniProt Q9EQU3).
T1 sequence (whole entry): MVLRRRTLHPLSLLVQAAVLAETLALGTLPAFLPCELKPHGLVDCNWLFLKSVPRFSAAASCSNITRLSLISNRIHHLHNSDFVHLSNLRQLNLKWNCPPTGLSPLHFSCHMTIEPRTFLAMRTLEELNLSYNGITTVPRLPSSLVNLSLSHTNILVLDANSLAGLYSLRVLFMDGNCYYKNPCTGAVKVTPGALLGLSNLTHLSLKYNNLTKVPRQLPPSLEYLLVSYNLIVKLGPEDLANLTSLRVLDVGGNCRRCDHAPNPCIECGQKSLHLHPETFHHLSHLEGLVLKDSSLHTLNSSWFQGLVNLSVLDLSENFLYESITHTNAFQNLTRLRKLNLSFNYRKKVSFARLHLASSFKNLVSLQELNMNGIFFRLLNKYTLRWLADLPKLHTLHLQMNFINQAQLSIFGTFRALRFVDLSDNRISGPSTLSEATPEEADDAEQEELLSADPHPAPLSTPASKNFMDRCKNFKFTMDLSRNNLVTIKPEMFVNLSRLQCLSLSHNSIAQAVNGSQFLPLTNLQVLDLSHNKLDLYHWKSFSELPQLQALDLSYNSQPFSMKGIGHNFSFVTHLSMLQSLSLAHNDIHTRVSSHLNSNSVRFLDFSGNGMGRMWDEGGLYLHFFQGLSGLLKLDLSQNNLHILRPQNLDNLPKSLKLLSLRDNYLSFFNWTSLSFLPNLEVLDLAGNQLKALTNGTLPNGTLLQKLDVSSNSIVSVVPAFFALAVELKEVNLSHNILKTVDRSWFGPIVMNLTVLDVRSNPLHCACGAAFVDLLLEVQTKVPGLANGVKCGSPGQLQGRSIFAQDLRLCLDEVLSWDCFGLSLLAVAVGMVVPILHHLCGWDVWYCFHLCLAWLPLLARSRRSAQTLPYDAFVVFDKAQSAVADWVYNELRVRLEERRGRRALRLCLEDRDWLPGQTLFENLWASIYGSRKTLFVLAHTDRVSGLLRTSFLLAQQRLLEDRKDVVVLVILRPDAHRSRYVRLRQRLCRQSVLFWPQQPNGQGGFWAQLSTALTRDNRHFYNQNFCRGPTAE
Kind of assay: Inhibition of MyD88 recruitment to TLR9 in C57BL/6 mouse BMDM cells assessed as inhibition of CpG-induced p38 MAPK activity up to 90 mins. Format: cell-based. Summed up:
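Bone marrow macrophages from C57BL/6 mice, grown in 70% growth medium (DMEM, 10% FBS) plus 30% L929-conditioned medium and given fresh medium 12-14 h before stimulation. Stimuli: IL-1 40 ng/ml, HKSA ~10^8 cfu/ml, pI:pC 50 μg/ml or CpG 10 μg/ml, ± compound at 10 μM (final) added from a 200x DMSO stock. IκBα and p38 profiled by immunoblot. Three independent experiments, quantitated and normalized.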

Assay [2] has as its target Toll-like receptor 4 (Homo sapiens) (UniProt O00206). Kind of assay: Inhibition of MyD88 recruitment to TLR4 cytoplasmic domain expressed in CHO cells at 25 to 50 uM incubated for 30 mins prior to CCf2/AM loading measured after 1 hr by beta-lactamase complementation assay. In kind it is cell-based. The method in brief:
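CHO cells co-expressing TLR4- and MyD88-β-lactamase fragment fusions, or empty-vector controls, were plated for 24 h and then treated 30 min with compound at 25 or 50 μM. Cells were loaded with 1 μM CCF2/AM for 1 h at room temperature and imaged by fluorescence microscopy (405 nm excitation, 435 nm long-pass emission). Read-out: percent of blue (β-lactamase-positive) cells.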

For assay [3], the target named is MAP kinase p38 (Mus musculus) (UniProt P47811+O08911+Q9WUI1+Q9Z1B7). Nature of the assay: Inhibition of MAPK p38 in C57BL/6 mouse BMDM cells assessed as inhibition of LPS-induced phosphorylation at 50 uM up to 90 mins by Western blot analysis. In kind it is cell-based. On the technique in general: In western blotting, separated proteins are transferred to a membrane and probed.

The target in assay [4] is T2, Inhibitor of nuclear factor kappa-B kinase subunit beta (Mus musculus) (UniProt O88351).
T2 sequence (whole entry): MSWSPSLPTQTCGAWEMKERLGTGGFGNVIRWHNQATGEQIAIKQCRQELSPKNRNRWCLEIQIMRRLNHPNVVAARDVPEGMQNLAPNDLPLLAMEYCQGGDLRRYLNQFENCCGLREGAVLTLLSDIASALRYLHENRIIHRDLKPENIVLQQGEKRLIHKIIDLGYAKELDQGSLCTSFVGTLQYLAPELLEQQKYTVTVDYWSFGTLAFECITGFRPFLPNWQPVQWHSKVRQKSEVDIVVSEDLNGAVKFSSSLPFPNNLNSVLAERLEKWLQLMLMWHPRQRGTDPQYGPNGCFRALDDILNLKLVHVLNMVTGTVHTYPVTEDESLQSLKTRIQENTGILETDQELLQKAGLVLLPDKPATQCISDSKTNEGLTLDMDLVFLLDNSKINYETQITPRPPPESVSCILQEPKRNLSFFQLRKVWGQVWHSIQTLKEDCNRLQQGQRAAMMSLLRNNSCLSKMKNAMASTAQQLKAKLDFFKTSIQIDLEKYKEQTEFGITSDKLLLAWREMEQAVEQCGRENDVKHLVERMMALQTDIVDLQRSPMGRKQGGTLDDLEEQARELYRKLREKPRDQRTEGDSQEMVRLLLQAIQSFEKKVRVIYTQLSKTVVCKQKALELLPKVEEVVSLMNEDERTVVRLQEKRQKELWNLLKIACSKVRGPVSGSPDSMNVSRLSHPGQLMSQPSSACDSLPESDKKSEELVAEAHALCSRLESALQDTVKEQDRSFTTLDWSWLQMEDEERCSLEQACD
Nature of the assay: Inhibition of IKKebta in C57BL/6 mouse BMDM cells assessed as inhibition of LPS-induced IkappaBalpha phosphorylation at 25 uM by Western blot analysis.

Chain of Toll-like receptor 4 (Homo sapiens) (O00206 whole entry, the tested form may be a part): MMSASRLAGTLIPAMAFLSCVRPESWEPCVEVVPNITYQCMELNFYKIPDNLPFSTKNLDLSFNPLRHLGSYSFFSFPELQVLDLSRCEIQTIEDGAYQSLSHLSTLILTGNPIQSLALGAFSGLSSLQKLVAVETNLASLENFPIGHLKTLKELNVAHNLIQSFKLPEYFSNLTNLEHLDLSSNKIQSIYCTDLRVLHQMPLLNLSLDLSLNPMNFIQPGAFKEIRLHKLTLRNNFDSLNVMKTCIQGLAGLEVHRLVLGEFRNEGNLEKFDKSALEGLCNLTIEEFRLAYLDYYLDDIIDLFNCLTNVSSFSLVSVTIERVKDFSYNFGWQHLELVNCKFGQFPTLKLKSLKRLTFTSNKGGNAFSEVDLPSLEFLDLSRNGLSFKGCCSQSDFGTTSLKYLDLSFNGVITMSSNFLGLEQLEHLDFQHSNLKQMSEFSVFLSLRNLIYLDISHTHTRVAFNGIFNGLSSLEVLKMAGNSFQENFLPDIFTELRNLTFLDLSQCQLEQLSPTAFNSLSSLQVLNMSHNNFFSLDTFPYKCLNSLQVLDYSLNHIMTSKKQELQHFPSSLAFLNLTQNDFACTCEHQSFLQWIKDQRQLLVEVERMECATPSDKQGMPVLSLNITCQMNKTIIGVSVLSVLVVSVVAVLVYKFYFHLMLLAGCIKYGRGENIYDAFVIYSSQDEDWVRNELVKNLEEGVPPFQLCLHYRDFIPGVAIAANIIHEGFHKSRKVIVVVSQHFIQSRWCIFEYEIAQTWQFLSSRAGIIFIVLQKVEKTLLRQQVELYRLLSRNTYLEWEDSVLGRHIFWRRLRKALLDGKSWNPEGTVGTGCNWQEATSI

For `O=C(CCCCCN1C(=O)C=CC1=O)Oc1ccc2cc(C(C(=O)NCc3ccccc3)N(C(=O)Cc3ccc4c(c3)OCO4)C3CC3)ccc2c1` (centres undefined), the inhibition entry in assay [1], in assay [2] and in assay [3] was “inactive” each time. Further, the inhibition entry in assay [4] is “Active”.
